In PubChem BioAssay AID2237 (Johns Hopkins Ion Channel Center, 2010) one finds B-score data, which are given here for 45 molecules.

The structures appear in SMILES notation. Among all 310,000 compounds or so, about 1,500 (0.48%) were called active. The sample holds actives, similar compounds and a random draw of the others, so the mix is not that of the screen.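 Rule for the calls: active = B-score above 5 SD of library B-scores, and initial fluorescence ratio not above library mean plus 5 SD; inactive = the rest.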

Short transient receptor potential channel 4 (Mus musculus), sequence (Q9QUQ5 whole entry, looked up): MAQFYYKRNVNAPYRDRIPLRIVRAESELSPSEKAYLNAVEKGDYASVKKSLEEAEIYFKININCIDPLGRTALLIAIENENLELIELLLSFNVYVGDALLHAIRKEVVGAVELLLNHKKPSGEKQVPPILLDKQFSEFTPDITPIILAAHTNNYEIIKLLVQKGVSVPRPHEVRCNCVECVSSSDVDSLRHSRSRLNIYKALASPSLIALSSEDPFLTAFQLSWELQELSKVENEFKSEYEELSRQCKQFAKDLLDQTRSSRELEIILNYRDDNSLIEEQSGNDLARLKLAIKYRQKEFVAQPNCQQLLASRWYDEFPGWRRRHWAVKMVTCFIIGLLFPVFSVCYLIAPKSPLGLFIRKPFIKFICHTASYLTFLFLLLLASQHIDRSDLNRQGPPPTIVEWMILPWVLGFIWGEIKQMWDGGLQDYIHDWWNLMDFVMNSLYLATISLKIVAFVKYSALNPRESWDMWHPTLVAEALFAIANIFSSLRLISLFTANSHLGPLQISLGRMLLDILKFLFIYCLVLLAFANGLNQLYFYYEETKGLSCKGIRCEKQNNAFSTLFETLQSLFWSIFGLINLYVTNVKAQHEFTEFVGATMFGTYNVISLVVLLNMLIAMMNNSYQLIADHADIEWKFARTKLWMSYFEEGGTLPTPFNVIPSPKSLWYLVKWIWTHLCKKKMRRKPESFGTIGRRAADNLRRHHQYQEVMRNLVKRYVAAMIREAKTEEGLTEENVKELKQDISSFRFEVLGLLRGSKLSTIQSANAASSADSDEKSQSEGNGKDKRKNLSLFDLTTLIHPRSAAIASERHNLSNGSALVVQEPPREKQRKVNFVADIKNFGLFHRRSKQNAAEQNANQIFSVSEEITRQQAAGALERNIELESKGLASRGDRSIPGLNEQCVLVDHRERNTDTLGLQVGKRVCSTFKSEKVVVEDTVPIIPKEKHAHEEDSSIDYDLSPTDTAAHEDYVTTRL

This assay deals with Short transient receptor potential channel 4 (Mus musculus) (UniProt Q9QUQ5). The assay can be described thus: TRPC4 cation channel opening, calcium rise – Fluo4 calcium, HEK293 TRPC4beta/mu-opioid cells, primary screen (AID 2237).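 For B-score: positive B-score marks a calcium rise read as TRPC4 activation.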 Particulars: Fluo4 calcium fluorescence, at 10 µM; stronger effect = higher value. The essentials:
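System – HEK293 cells stably co-expressing mouse TRPC4beta and mu-opioid receptor · Signal – Fluo4 calcium-sensitive dye fluorescence, kinetic, 1 Hz baseline · Benchmarks – buffer (low) and maximal DAMGO (high) · Read-out – B score of integrated fluorescence ratio per well · Incubation – dye loading 45 min room temperature, 110 s kinetic read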
With `COC(=O)C1=C(c2cc3ccccc3s2)C[C@@H]2CC[C@H]1N2C(=O)NCCO`, the B-score was 72 (active).
In the case of `c1ccc(CCNC2CCCCCC2)cc1` it was “inactive”.
Then `COC(=O)C1=C(c2ccccc2)C[C@@H]2CC[C@H]1N2C(=O)N1CCCCC1`, with “inactive”.
In the case of `c1ccc2sc(N3CCNCC3)nc2c1` it was 173 (active); in that of `Cc1ccc(Cn2nnnc2CN2CCC(n3nnc4ccccc43)CC2)cc1`, “inactive”.
In the case of `COC(=O)C1=C(c2cc3ccccc3s2)C[C@@H]2CC[C@H]1N2C(=O)NC(C)C`, the B-score result was “inactive”.
In the case of `CSc1ccc(C(=O)C2CCCN(Cc3ccn[nH]3)C2)cc1` (stereo not given) it was 52 (active).
In the case of `COc1ccc(CNCCc2ccc3c(c2)OCO3)c(OC)c1OC` it was “inactive”; in that of `N#Cc1ccc(Cn2cc(C(=O)c3ccco3)c3ccccc32)cc1`, “inactive”; in that of `Cc1nc2ccccn2c1P(=S)(N1CCCCC1)N1CCCCC1`, 87 (active).
In the case of `C[N+]1(C)CCOC(O)(c2ccc(-c3ccc(C4(O)C[N+](C)(C)CCO4)cc3)cc2)C1` (stereo not given) it was “inactive”; in that of `Cc1ccc(CN2CCCC(C(=O)c3ccc4c(c3)OCO4)C2)cc1C` (stereo not given), “inactive”; in that of `CCC1(C)CC(CCNCc2ccc(N(C)C)cc2)(c2ccc(F)cc2)CCO1` (stereo not given), 114 (active).
In the case of `COc1ccc(N=Cc2c(O)n(C)c(=O)[nH]c2=O)cc1`, the B-score result is “inactive”.
Take `CCCCC(=O)N/N=C/c1c(O)n(CCC2=CCCCC2)c(=O)[nH]c1=O`: the B-score result is “inactive”.
Then `CC1C2Cn3c(nc4ccccc43)C1N(C)O2` (stereo not given), with “inactive”.
`COc1ccc(C(=O)C2CCCN(Cc3ccc(C)s3)C2)cc1OC` (stereo not given): the B-score result is “inactive”.
As for `Cc1nc2ccccc2c(=O)n1-c1ccc(Cl)cc1Cl`, the B-score result is “inactive”.
Regarding `O=C(c1cc2nc(-c3ccccc3)cc(-c3ccccc3)n2n1)N1CCC2(CC1)OCCO2`, the B-score entry was “inactive”.
Then `CCCCC(=O)N/N=C/c1c(O)n(-c2ccccc2)c(=O)[nH]c1=O`, with “inactive”.
Take `COc1cc(OC)cc(C2(C#N)CCN(C)CC2)c1`: the B-score entry was “inactive”.
Then `c1ccc(CCN2CCC3(CC2)OCCO3)cc1`, with “inactive”; and `O=c1c2ccccc2nc(-c2ccc(Cl)cc2Cl)n1-c1ccncc1`, with “inactive”.
Then `c1ccc2sc(C3CCCNC3)nc2c1` (stereo not given), with 159 (active); and `C/C(=N/O)c1ccc2ccc3ccccc3c2c1`, with “inactive”.
Then `CN(C)CCN(CC1CCCN(Cc2ccccc2F)C1)C(=O)Cc1ccc(F)c(F)c1` (stereo not given), with “inactive”; and `COc1ccc2c(c1O)-c1cccc3c1[C@@H](C2)N(C)CC3`, with “inactive”.
For the molecule `Cc1ccnc(-n2c(C)cc(/C=C3\C(=O)NC(=S)N(C)C3=O)c2C)c1`, the B-score result is “inactive”.
Consider `CCN(CC)CCOC(=O)c1cc2cc(COC)ccc2o1`, for which the B-score entry is “inactive”.
Then `CN(C)C(=O)Oc1ccc(NC(=O)N2CCOCC2)cc1`, with “inactive”.
On to `c1cncc(CNCCc2c[nH]c3ccccc23)c1`, for which the B-score entry was “inactive”.
With `CCCCCCCCCCCCn1ccc(=N)cc1`, the B-score result was “inactive”.
In the case of `CCN(CC)C(=O)c1ccc(NC(=O)c2cc(-n3cnnc3)ccc2Cl)cc1` it was “inactive”; in that of `COc1ccc(CNCCc2c[nH]c3ccccc23)cc1OC`, 88 (active); in that of `O=C1NC(=O)C(C/C=C/c2ccccc2)C(=O)N1`, “inactive”.
On to `COC(=O)C1=C(c2cc3ccccc3s2)C[C@@H]2CC[C@H]1N2C(=O)NCc1cccc2ccccc12`, for which the B-score entry was “inactive”.
In the case of `CCCCC(=O)N/N=C/c1c(O)n(CC)c(=S)n(CC)c1=O` it was 103 (active); in that of `CC(=C1C(=O)c2ccccc2C1=O)N1CCN(CCN=Cc2c(O)n(C)c(=O)n(C)c2=O)CC1`, “inactive”.
As for `CCN1CCN(c2nc3c(c(=O)[nH]2)CCC3)CC1`, the B-score result is “inactive”.
In the case of `C=CCN1C(=O)C2(C(C(=O)OCC)=C(N)Oc3c2c(=O)oc2ccccc32)c2ccccc21` (stereo not given) it was “inactive”.
As for `Cn1c(C(=O)N2CCC(C(=O)N3CCC4(CC3)OCCO4)CC2)cc2sccc21`, the B-score entry is “inactive”.
Then `CC(=NC1CCN(Cc2ccccc2)CC1)c1c(O)n(C)c(=O)n(C)c1=O`, with “inactive”; and `CC(=O)N(C1=NCCCS1)c1ccccc1F`, with 44 (active).
Turning to `COc1ccccc1N=C1SCCCN1C`, the B-score result was “inactive”.
In the case of `COc1ccccc1C1=NCc2nnc(CSC)n2-c2ccc(Cl)cc21` it was “inactive”.
